ChEMBL document CHEMBL2029211, “From a marine neuropeptide to antimicrobial pseudopeptides containing aza-β(3)-amino acids: structure and activity” (J Med Chem, 2012)
Values after ≈ are worked out from the molar mass of the structure shown. Active and inactive are the calls of the source. The rule behind the calls is not given here. Starred links: 1 amine or outer side, 2 acyl side, 3 side chain; linkers in the order of their positions; H or OH if unused. Non-standard residues stand in square brackets, D forms with d. Residues, ends and D or L forms follow the SMILES beside them. *: point of attachment. azaβ3(1Nal) = O=C(CN(Cc1cccc2ccccc12)N[*:1])[*:2]; X2 = O=C(CN(Cc1ccc2ccccc2c1)N[*:1])[*:2]; X1 = NC(=O)CN(Cc1cccc2ccccc12)N*; X3 = NC(=O)CN(Cc1ccc2ccccc2c1)N*; X4 = NCCCCN(CC(=O)[*:2])N[*:1]

How the values were obtained:
Priestia megaterium = experiment: Antibacterial activity against Bacillus megaterium after 20 hrs by liquid growth inhibition assay; assay type: functional
Outline: (§1)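 Liquid growth inhibition with peptides dissolved in distilled water, final 20–640 μg.mL-1, added to mid-log bacteria at starting D600 = 0.001. Standard strains in poor broth (1% peptone, 0.5% NaCl, pH 7.5); pathogenic strains in poor broth plus 0.3% beef extract. Incubated 20 h at 30°C; growth read as OD at 595 nm; MIC taken as lowest concentration giving 100% inhibition.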

Enterococcus faecalis = experiment: Antibacterial activity against Enterococcus faecalis after 20 hrs by liquid growth inhibition assay; assay type: functional
Outline: (§2)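 Bacteria grown in brain heart infusion and challenged at mid-log phase (starting D600 = 0.001) with water-dissolved peptides at final 20–640 μg.mL-1. After 20 h at 30°C, OD at 595 nm was read. MIC is the lowest concentration giving complete (100%) growth inhibition.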

Listeria monocytogenes = experiment: Antibacterial activity against Listeria monocytogenes after 20 hrs by liquid growth inhibition assay; assay type: functional; outline: as §2
Staphylococcus aureus = experiment: Antibacterial activity against Staphylococcus aureus after 20 hrs by liquid growth inhibition assay; assay type: functional; outline: as §1
Escherichia coli = experiment: Antibacterial activity against Escherichia coli after 20 hrs by liquid growth inhibition assay; assay type: functional; outline: as §1
Salmonella typhimurium = experiment: Antibacterial activity against Salmonella typhimurium after 20 hrs by liquid growth inhibition assay; assay type: functional, Salmonella enterica subsp. enterica serovar Typhimurium; outline: as §1
Pseudomonas aeruginosa = experiment: Antibacterial activity against Pseudomonas aeruginosa after 20 hrs by liquid growth inhibition assay; assay type: functional; outline: as §1
Klebsiella pneumoniae = experiment: Antibacterial activity against Klebsiella pneumoniae after 20 hrs by liquid growth inhibition assay; assay type: functional; outline: as §1
Vibrio harveyi = experiment: Antibacterial activity against Vibrio harveyi after 20 hrs by liquid growth inhibition assay; assay type: functional
Outline: (§3)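 Vibrios cultured in saline poor broth (1% peptone, 1.5% NaCl, pH 7.2), diluted from mid-log phase to starting D600 = 0.001, then exposed to water-dissolved peptides at final 20–640 μg.mL-1. Incubated 20 h at 18°C; OD read at 595 nm. MIC is the lowest concentration giving 100% inhibition.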

Vibrio alginolyticus = experiment: Antibacterial activity against Vibrio alginolyticus after 20 hrs by liquid growth inhibition assay; assay type: functional; outline: as §3
Vibrio aestuarianus = experiment: Antibacterial activity against Vibrio aestuarianus after 20 hrs by liquid growth inhibition assay; assay type: functional; outline: as §3
Vibrio splendidus = experiment: Antibacterial activity against Vibrio splendidus after 20 hrs by liquid growth inhibition assay; assay type: functional; outline: as §3
[1] = (§4) Cytotoxicity against CHOK1 cells assessed as cell viability at 640 ug/ml after 36 hrs by MTT assay; assay type: cell-based, Cricetulus griseus, CHO-K1; conditions: chinese hamster, CHO-K1 cells; read-out: Activity
Outline: (§5)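 CHO-K1 cells (1.34×10^4/well) in Ham F12 with L-glutamine and 10% foetal calf serum were preincubated 6 h at 37 °C, 5% CO2. Peptides in PBS were added at final 20–640 μg.mL−1 for 36 h. Viability was read by MTT reduction at 570 nm, with PBS as 100% and 1% Triton X-100 as 0% viability; triplicates.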

[2] = Toxicity in rabbit erythrocytes assessed as hemolysis up to 320 ug/ml; assay type: cell-based, Oryctolagus cuniculus, Erythrocyte; conditions: read-out: Activity
Outline: (§6)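 Freshly isolated rabbit erythrocytes were incubated 1 h at 37°C with peptide in PBS at 20 to 320 μg.mL−1. Supernatant OD was read at 415 nm, with PBS as zero and 1% Triton X-100 as 100% hemolysis; triplicate for each concentration and control.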

CHO-K1 [3] = experiment: as §4; assay type: cell-based, Cricetulus griseus; conditions: chinese hamster, cho-k1, 36 h; outline: as §5
[4] = Toxicity in rabbit erythrocytes assessed as hemolysis; assay type: cell-based, Oryctolagus cuniculus, Erythrocyte; conditions: read-out: HD50 (the source's name); outline: as §6
[5] = Ratio of HD50 for rabbit erythrocytes to MIC for Staphylococcus aureus; assay type: functional
CHO-K1 [6] = experiment: Cytotoxicity against CHOK1 cells assessed as cell viability up to 40 ug/ml after 36 hrs by MTT assay; assay type: cell-based, Cricetulus griseus; conditions: chinese hamster, cho-k1, 36 h; outline: as §5
[7] = Cytotoxicity against CHOK1 cells assessed as cell viability at 160 ug/ml after 36 hrs by MTT assay; assay type: cell-based, Cricetulus griseus; conditions: chinese hamster, CHO-K1 cells; read-out: Activity; outline: as §5
[8] = Ratio of toxicity in CHOK1 cells to MIC for Listeria monocytogenes; assay type: functional, CHO-K1
[9] = Ratio of toxicity in CHOK1 cells to MIC for Salmonella typhimurium; assay type: functional, CHO-K1
[10] = Ratio of toxicity in CHOK1 cells to MIC for Staphylococcus aureus; assay type: functional, CHO-K1
[11] = Salmonella enterica subsp. enterica serovar Typhimurium

MIC (Priestia megaterium)	MIC (Enterococcus faecalis)	MIC (Listeria monocytogenes)	MIC (Staphylococcus aureus)	MIC (Escherichia coli)	MIC (Salmonella typhimurium; Salmonella enterica)	MIC (Pseudomonas aeruginosa)	MIC (Klebsiella pneumoniae)	MIC (Vibrio harveyi)	MIC (Vibrio alginolyticus)	MIC (Vibrio aestuarianus)	MIC (Vibrio splendidus)	Compound	also measured
80 mg/L (≈ 64.6 µM)	> 640 mg/L	160 mg/L (≈ 129 µM)	40 mg/L (≈ 32.3 µM)	160 mg/L (≈ 129 µM)	160 mg/L (≈ 129 µM)	320 mg/L (≈ 258 µM)	> 640 mg/L	640 mg/L (≈ 517 µM)	> 640 mg/L	80 mg/L (≈ 64.6 µM)	640 mg/L (≈ 517 µM)	CC(C)C[C@H](NC(=O)CN(Cc1ccc2ccccc2c1)NC(=O)[C@H](C)NC(=O)[C@H](CCCCN)NC(=O)CNC(=O)[C@H](CO)NC(=O)[C@H](CC(C)C)NC(=O)[C@H](C)N)C(=O)N[C@@H](CCCNC(=N)N)C(=O)NN(CC(N)=O)Cc1ccc2ccccc2c1 (H-ALSGKA[X2]LR-X3)	viability at 36 h, 640 ug/ml [1]: 47%
80 mg/L (≈ 68.2 µM)	> 640 mg/L	80 mg/L (≈ 68.2 µM)	80 mg/L (≈ 68.2 µM)	320 mg/L (≈ 273 µM)	80 mg/L (≈ 68.2 µM)	160 mg/L (≈ 136 µM)	inactive	40 mg/L (≈ 34.1 µM)	80 mg/L (≈ 68.2 µM)	40 mg/L (≈ 34.1 µM)	20 mg/L (≈ 17 µM)	CC(C)C[C@H](NC(=O)CN(Cc1ccc2ccccc2c1)NC(=O)[C@H](C)NC(=O)[C@H](CCCCN)NC(=O)CNC(=O)[C@H](CO)NC(=O)[C@H](CC(C)C)NC(=O)[C@H](C)N)C(=O)N[C@@H](CCCNC(=N)N)C(=O)N[C@@H](Cc1ccccc1)C(N)=O (H-ALSGKA[X2]LRF-NH2)	hemolysis [2]: 5%
20 mg/L (≈ 16.1 µM)	> 640 mg/L	80 mg/L (≈ 64.6 µM)	20 mg/L (≈ 16.1 µM)	40 mg/L (≈ 32.3 µM)	80 mg/L (≈ 64.6 µM)	160 mg/L (≈ 129 µM)	inactive	640 mg/L (≈ 517 µM)	> 640 mg/L	80 mg/L (≈ 64.6 µM)	320 mg/L (≈ 258 µM)	CC(C)C[C@H](NC(=O)CN(Cc1cccc2ccccc12)NC(=O)[C@H](C)NC(=O)[C@H](CCCCN)NC(=O)CNC(=O)[C@H](CO)NC(=O)[C@H](CC(C)C)NC(=O)[C@H](C)N)C(=O)N[C@@H](CCCNC(=N)N)C(=O)NN(CC(N)=O)Cc1cccc2ccccc12 (H-ALSGKA[azaβ3(1Nal)]LR-X1)	Activity (CHO-K1 [3]): Toxic; HC50 [4]: 200 µg/mL; Ratio [5]: 10; Activity (CHO-K1 [6]): Non-toxic; viability at 36 h, 160 ug/ml [7]: 78%; Ratio [8]: 8; Ratio [9]: 8; Ratio [10]: 32
inactive	inactive	inactive	inactive	inactive	–	> 640 mg/L	inactive	inactive	inactive	inactive	320 mg/L (≈ 285 µM)	CC(C)C[C@H](NC(=O)[C@H](C)N)C(=O)N[C@@H](CO)C(=O)NCC(=O)NN(CCCCN)CC(=O)N[C@@H](C)C(=O)N[C@@H](Cc1ccccc1)C(=O)N[C@@H](CC(C)C)C(=O)N[C@@H](CCCNC(=N)N)C(=O)N[C@@H](Cc1ccccc1)C(N)=O (H-ALSG[X4]AFLRF-NH2)	MIC (Salmonella typhimurium; [11]): inactive
640 mg/L	inactive	inactive	inactive	640 mg/L	–	inactive	inactive	> 640 mg/L	320 mg/L	640 mg/L	320 mg/L	H-ALSGDAFLRF-NH2	MIC (Salmonella typhimurium; [11]): inactive
80 mg/L	inactive	inactive	320 mg/L	80 mg/L	320 mg/L	640 mg/L	> 640 mg/L	320 mg/L	320 mg/L	80 mg/L	40 mg/L	H-ALSGKAFLRF-NH2	hemolysis [2]: < 1.5%; viability at 36 h, 640 ug/ml [1]: 87%

Compound	MIC (Priestia megaterium)	MIC (Enterococcus faecalis)	MIC (Listeria monocytogenes)	MIC (Staphylococcus aureus)	MIC (Escherichia coli)	MIC (Salmonella typhimurium; Salmonella enterica)	MIC (Pseudomonas aeruginosa)	MIC (Klebsiella pneumoniae)	MIC (Vibrio harveyi)	MIC (Vibrio alginolyticus)	MIC (Vibrio aestuarianus)	MIC (Vibrio splendidus)	also measured
CC1(C)S[C@@H]2[C@H](NC(=O)[C@H](N)c3ccccc3)C(=O)N2[C@H]1C(=O)O [AMPICILLIN]	20 mg/L (≈ 57.2 µM)	5 mg/L (≈ 14.3 µM)	5 mg/L (≈ 14.3 µM)	5 mg/L (≈ 14.3 µM)	5 mg/L (≈ 14.3 µM)	5 mg/L (≈ 14.3 µM)	320 mg/L (≈ 916 µM)	5 mg/L (≈ 14.3 µM)	> 320 mg/L	> 320 mg/L	5 mg/L (≈ 14.3 µM)	10 mg/L (≈ 28.6 µM)	–
